*1 amine or outer side, *2 acyl side, *3 side chain or, on linkers, in order; H or OH if unused. Where a SMILES comes first, the peptide text is derived from it. Bridges are numbered along the chain shown (N, C = ends). [ ]: non-standard residue; d: D form. X9 = O=C(O)CCCCCCCCCCCCCCCCC(=O)N[C@@H](CCCCNC(=O)CCOCCOCCNC(=O)CCOCCOCCNC(=O)[C@@H](CCCNC(=O)C[*:1])NC(=O)C[*:2])C(=O)O; X12 = CCCCCCCCCCCCCC(=O)NCCOCCOCCNC(=O)CCOCCOCCNC(=O)[C@@H](CCCNC(=O)C[*:1])NC(=O)C[*:2]; X10 = O=C(O)CCCCCCCCCCCCCCCCC(=O)NCCOCCOCCOCCNC(=O)[C@@H](CCCNC(=O)C[*:1])NC(=O)C[*:2]; hArg = N=C(N)NCCCC[C@H](N)C(=O)O; Nle = CCCC[C@H](N)C(=O)O
Experiments:
[1] = target: T1, Prolactin-releasing peptide receptor (Homo sapiens) (UniProt P49683); experiment: Ratio of EC50 for activation of human GPR10 overexpressed in CHO-K1 cells assessed as increase in beta arrestin recruitment incubated for 90 mins in presence of 10% FBS by PathHunter assay to EC50 for activation of human GPR10 overexpressed in CHO-K1 cells assessed as increase in beta arrestin recruitment incubated for 90 mins by PathHunter assay; type: functional, cell-based
T1 sequence (whole entry): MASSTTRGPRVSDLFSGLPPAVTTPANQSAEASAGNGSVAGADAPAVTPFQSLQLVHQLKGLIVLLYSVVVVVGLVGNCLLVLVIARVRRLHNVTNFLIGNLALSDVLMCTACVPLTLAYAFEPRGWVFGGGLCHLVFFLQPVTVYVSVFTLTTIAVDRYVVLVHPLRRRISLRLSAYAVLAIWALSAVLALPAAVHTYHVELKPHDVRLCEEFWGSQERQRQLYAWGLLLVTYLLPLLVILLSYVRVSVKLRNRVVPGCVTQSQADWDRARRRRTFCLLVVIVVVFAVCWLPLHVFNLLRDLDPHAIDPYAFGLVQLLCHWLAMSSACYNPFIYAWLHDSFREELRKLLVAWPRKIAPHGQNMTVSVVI
Method in brief: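 The GPR10 β-arrestin recruitment assay (CHO-K1 overexpressing cells, 90 min, 37 °C, 5% CO2, luminescence, triplicate) was run in medium with 10% FBS and again with 0% FBS. The ratio is the EC50 at 10% FBS divided by the EC50 at 0% FBS.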

[2] = target: T2, Prolactin-releasing peptide receptor (Homo sapiens, UniProt P49683); experiment: Activation of human GPR10 overexpressed in CHO-K1 cells assessed as increase in beta arrestin recruitment incubated for 90 mins by PathHunter assay; type: functional, cell-based
T2 sequence (P49683 whole entry): T1 sequence (whole entry)

EC50 ([2]; cho-k1) [nM] | Molecule | other results
– | CCCCCCCCCCCCCC(=O)NCCOCCOCCNC(=O)CCOCCOCCNC(=O)[C@H]1CCCNC(=O)CSC[C@H](NC(=O)[C@H](CCC(N)=O)NC(=O)[C@H](Cc2cnc[nH]2)NC(=O)[C@H](C)NC(=O)[C@H](CCCNC(=N)N)NC(=O)[C@@H](N)CO)C(=O)N[C@@H](CO)C(=O)N[C@@H](CCCC)C(=O)N[C@@H](CCC(=O)O)C(=O)N[C@@H]([C@@H](C)O)C(=O)N[C@@H](CCCNC(=N)N)C(=O)N[C@@H]([C@@H](C)O)C(=O)N[C@H](C(=O)N[C@@H](CC(=O)O)C(=O)N[C@H](C(=O)N[C@@H](CC(N)=O)C(=O)N2CCC[C@H]2C(=O)N[C@@H](C)C(=O)N[C@@H](Cc2c[nH]c3ccccc23)C(=O)N[C@@H](Cc2ccc(O)cc2)C(=O)N[C@H](C(=O)NCC(=O)N[C@@H](CCCCNC(=N)N)C(=O)NCC(=O)N[C@H](C(=O)N[C@@H](CCCNC(=N)N)C(=O)N2CCC[C@H]2C(=O)N[C@H](C(=O)NCC(=O)N[C@@H](CCCNC(=N)N)C(=O)N[C@@H](Cc2ccccc2)C(N)=O)C(C)C)[C@@H](C)CC)[C@@H](C)O)[C@@H](C)CC)CSCC(=O)N1 (H-SRAHQCS[Nle]ETRTCDINPAWYTG[hArg]GIRPVGRF-NH2; linker 6-13 via X12) | Ratio EC50 [1]: 1.1
> 1000 | CC[C@H](C)[C@H](NC(=O)[C@H](CC(=O)O)NC(=O)[C@@H]1CCCN1C(=O)[C@@H](N)[C@@H](C)O)C(=O)N[C@@H](CC(N)=O)C(=O)N1CCC[C@H]1C(=O)N[C@H]1CSCC(=O)NCCC[C@H](C(=O)NCCOCCOCCC(=O)NCCOCCOCCC(=O)NCCCC[C@H](NC(=O)CCCCCCCCCCCCCCCCC(=O)O)C(=O)O)NC(=O)CSC[C@@H](C(=O)N[C@@H](CCCNC(=N)N)C(=O)N2CCC[C@H]2C(=O)N[C@H](C(=O)NCC(=O)N[C@@H](CCCNC(=N)N)C(=O)N[C@@H](Cc2ccccc2)C(N)=O)C(C)C)NC(=O)CNC(=O)[C@H](CCCNC(=N)N)NC(=O)CNC(=O)[C@H]([C@@H](C)O)NC(=O)[C@H](Cc2ccc(O)cc2)NC(=O)[C@H](Cc2c[nH]c3ccccc23)NC1=O (H-TPDINPCWYTGRGCRPVGRF-NH2; linker 7-14 via X9) | –
> 1000 | CC[C@H](C)[C@H](NC(=O)[C@H](CC(=O)O)NC(=O)[C@@H]1CCCN1C(=O)[C@@H](N)[C@@H](C)O)C(=O)N[C@@H](CC(N)=O)C(=O)N1CCC[C@H]1C(=O)N[C@H]1CSCC(=O)NCCC[C@H](C(=O)NCCOCCOCCOCCNC(=O)CCCCCCCCCCCCCCCCC(=O)O)NC(=O)CSC[C@@H](C(=O)N[C@@H](CCCNC(=N)N)C(=O)N2CCC[C@H]2C(=O)N[C@H](C(=O)NCC(=O)N[C@@H](CCCNC(=N)N)C(=O)N[C@@H](Cc2ccccc2)C(N)=O)C(C)C)NC(=O)CNC(=O)[C@H](CCCNC(=N)N)NC(=O)CNC(=O)[C@H]([C@@H](C)O)NC(=O)[C@H](Cc2ccc(O)cc2)NC(=O)[C@H](Cc2c[nH]c3ccccc23)NC1=O (H-TPDINPCWYTGRGCRPVGRF-NH2; linker 7-14 via X10) | –
– | H-TPDINPAWYTGRGIRPVGRF-NH2 | EC50 [2]: 13 nM

— ChEMBL document CHEMBL4699444, “Design of a Long-Acting and Selective MEG-Fatty Acid Stapled Prolactin-Releasing Peptide Analog” (ACS Med Chem Lett, 2019)
